Results on 11 compounds are retold here after ChEMBL document CHEMBL2434960 (Eur J Med Chem, 2013).

This assay addresses Replicase polyprotein 1a (Severe acute respiratory syndrome-related coronavirus, UniProt P0C6U8). The assay is described as follows: Inhibition of SARS coronavirus 3CL-protease by fluorescence assay. Put shortly:
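Protease inhibition was measured by a fluorometric assay. Substrate concentration was held constant while inhibitor concentration was varied, and the kinetic parameters gave Ki values.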

SMILES strings stand for the structures.

Turning to `CC(C)C[C@H](NC(=O)c1nc2ccccc2s1)C(=O)N[C@@H](C[C@@H]1CCNC1=O)C(=O)c1nc2ccccc2s1`, the affinity corresponds to a Ki of 800 nM.

With `CC(C)C[C@H](NC(=O)C1Cc2ccccc2N1)C(=O)N[C@@H](C[C@@H]1CCNC1=O)C(=O)c1nc2ccccc2s1` (stereo partly specified), the Ki (as a rule, a dissociation constant, usually derived from enzyme kinetics or from competition with a known ligand) stood at 120 nM. In turn, `CC(C)C[C@H](NC(=O)c1cc2ccccc2o1)C(=O)N[C@@H](C[C@@H]1CCNC1=O)C(=O)c1nc2ccccc2s1` gave a Ki of 14000 nM. Turning to `CC(C)C[C@H](NC(=O)c1c[nH]c2ccccc12)C(=O)N[C@@H](C[C@@H]1CCNC1=O)C(=O)c1nc2ccccc2s1`, the Ki worked out at 680 nM.

The compound `CC(C)C[C@H](NC(=O)c1cc2cc(O)ccc2[nH]1)C(=O)N[C@@H](C[C@@H]1CCNC1=O)C(=O)c1nc2ccccc2s1` showed a Ki of 160 nM. In the case of `COc1ccc2cc(C(=O)N[C@@H](CC(C)C)C(=O)N[C@@H](C[C@@H]3CCNC3=O)C(=O)c3nc4ccccc4s3)[nH]c2c1` it was 330 nM.

For `CC(C)C[C@H](NC(=O)c1cc2c(OC(C)C)cccc2[nH]1)C(=O)N[C@@H](C[C@@H]1CCNC1=O)C(=O)c1nc2ccccc2s1`, the affinity, expressed as Ki, was 48 nM.

`COc1ccc2[nH]c(C(=O)N[C@@H](CC(C)C)C(=O)N[C@@H](C[C@@H]3CCNC3=O)C(=O)c3nc4ccccc4s3)c(C)c2c1` had a Ki of 6700 nM. `CCc1c(C(=O)N[C@@H](CC(C)C)C(=O)N[C@@H](C[C@@H]2CCNC2=O)C(=O)c2nc3ccccc3s2)[nH]c2ccc(OC)cc12` registered a Ki of 7500 nM. Next, `CC(C)C[C@H](NC(=O)c1ccc[nH]1)C(=O)N[C@@H](C[C@@H]1CCNC1=O)C(=O)c1nc2ccccc2s1`: 1700 nM; `CC(C)C[C@H](NC(=O)C1CCC(=O)N1)C(=O)N[C@@H](C[C@@H]1CCNC1=O)C(=O)c1nc2ccccc2s1` (mixture of isomers): 2700 nM.
